Source: ChEMBL document CHEMBL3098051, “Rational design and synthesis of novel dibenzo[b,d]furan-1,2,3-triazole conjugates as potent inhibitors of Mycobacterium tuberculosis” (Eur J Med Chem, 2014)
≈ marks a conversion by molar mass, not a printed value.

Legend:
[1] = Selectivity index, ratio of IC50 for HEK293T cells to MIC for Mycobacterium tuberculosis H37Rv ATCC 27294; format: toxicity, cell-based, HEK-293T; settings: human, read-out: Selectivity Index
Procedure, shortened: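 SI was taken as the approximated IC50 in HEK293T cells (72 h MTT) relative to MIC against H37Rv (agar dilution, 28 days). SI above 10 was counted as nontoxic.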

[2] = Cytotoxicity against HEK293T cells at 50 ug/ml after 72 hrs by MTT assay; format: cell-based, HEK-293T; settings: human, read-out: INH
HEK-293T = assay: Cytotoxicity against HEK293T cells after 72 hrs by MTT assay; format: cell-based; settings: Homo sapiens
Procedure, shortened: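 Human embryonic kidney 293T cells were exposed to compound for 72 h. Viability was read by cellular conversion of MTT to formazan, and percentage growth of cells was reported.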

[3] = tested on: Mycobacterium tuberculosis; assay: Antimycobacterial activity against Mycobacterium tuberculosis H37Rv ATCC 27294 assessed as parasite growth inhibition after 28 days by agar dilution method; format: functional; settings: H37Rv ATCC 27294, 672 h
Procedure, shortened: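 Inoculum from fresh Middlebrook 7H11 agar slants with OADC supplement, adjusted to 1 mg/mL wet weight in 0.05% Tween 80 saline and diluted to about 10^7 cfu/mL. Suspension was spotted onto 7H11 agar tubes containing 10-fold serial drug dilutions and incubated at 37 °C. Read at 28 days. MIC was the lowest concentration completely inhibiting growth, run in triplicate at pH 7.40.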

SMILES	selectivity ratio [1]	cytotoxicity at 72 h, 50 ug/ml [2]	IC50 (HEK-293T)	MIC [3]
OCCCCn1cc(-c2ccc3oc4ccccc4c3c2)nn1	1	21.9%	> 50 µg/mL	50 µg/mL (≈ 163 µM)
Brc1cccc(Cn2cc(-c3ccc4oc5ccccc5c4c3)nn2)c1	> 10	12%	> 50 µg/mL	6.25 µg/mL (≈ 15.5 µM)
NNC(=O)c1ccncc1 [ISONIAZID]	–	–	–	0.1 µg/mL (≈ 0.729 µM)
O=[N+]([O-])c1ccc(Cn2cc(-c3ccc4oc5ccccc5c4c3)nn2)cc1	1	46.3%	50 µg/mL (≈ 135 µM)	50 µg/mL (≈ 135 µM)
Brc1ccc(Cn2cc(-c3ccc4oc5ccccc5c4c3)nn2)cc1	> 25	27.8%	> 50 µg/mL	0.78 µg/mL (≈ 1.93 µM)
CC(c1ccc2oc3ccccc3c2c1)n1cc(-c2ccc3oc4ccccc4c3c2)nn1 (centres undefined)	1	52.6%	50 µg/mL (≈ 116 µM)	50 µg/mL (≈ 116 µM)
CCOC(=O)Cn1cc(-c2ccc3oc4ccccc4c3c2)nn1	> 25	38.8%	> 50 µg/mL	1.56 µg/mL (≈ 4.85 µM)
CC[C@@H](CO)NCCN[C@@H](CC)CO [ETHAMBUTOL]	–	–	–	3.13 µg/mL (≈ 15.3 µM)
COc1ccc(Cn2cc(-c3ccc4oc5ccccc5c4c3)nn2)cc1	16	52.7%	50 µg/mL (≈ 141 µM)	3.12 µg/mL (≈ 8.78 µM)
CO[C@H]1/C=C/O[C@@]2(C)Oc3c(C)c(O)c4c(O)c(c(/C=N/N5CCN(C)CC5)c(O)c4c3C2=O)NC(=O)/C(C)=C\C=C\[C@H](C)[C@H](O)[C@@H](C)[C@@H](O)[C@@H](C)[C@H](OC(C)=O)[C@@H]1C [RIFAMPIN]	–	–	–	0.2 µg/mL (≈ 0.243 µM)
CC(c1ccc2sc3ccccc3c2c1)n1cc(-c2ccc3oc4ccccc4c3c2)nn1 (centres undefined)	1	61.1%	< 50 µg/mL	25 µg/mL (≈ 56.1 µM)
c1ccc(Cn2cc(-c3ccc4oc5ccccc5c4c3)nn2)cc1	1	36.1%	> 50 µg/mL	50 µg/mL (≈ 154 µM)
Cc1ccc(C(C)n2cc(-c3ccc4oc5ccccc5c4c3)nn2)cc1 (centres undefined)	16	43.1%	50 µg/mL (≈ 141 µM)	3.12 µg/mL (≈ 8.83 µM)
CC(c1ccc([N+](=O)[O-])cc1)n1cc(-c2ccc3oc4ccccc4c3c2)nn1 (centres undefined)	2	38.9%	> 50 µg/mL	25 µg/mL (≈ 65 µM)
COc1cccc(Cn2cc(-c3ccc4oc5ccccc5c4c3)nn2)c1	25	62.1%	< 50 µg/mL	0.78 µg/mL (≈ 2.19 µM)
COC(=O)c1ccc(Cn2cc(-c3ccc4oc5ccccc5c4c3)nn2)cc1	1	58.1%	< 50 µg/mL	25 µg/mL (≈ 65.2 µM)
COc1ccc(C(C)n2cc(-c3ccc4oc5ccccc5c4c3)nn2)cc1 (centres undefined)	> 16	18.9%	> 50 µg/mL	3.12 µg/mL (≈ 8.45 µM)
